Results from ChEMBL document CHEMBL3877290, “Targeting the entry region of Hsp90's ATP binding pocket with a novel 6,7-dihydrothieno[3,2-c]pyridin-5(4H)-yl amide” (Eur J Med Chem, 2016).
Calls of active or inactive are those of the source. No cut-off for these calls is given here.

Columns and labels:
[1] = Antiproliferative activity against gefitinib-resistant human NCI-H1975 cells after 1 to 3 days by MTS assay; format: functional
Method in brief: (§1)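 Cells seeded at 3 × 10^3 (Skbr3) or 2 × 10^3 (H1975) per well and left to attach overnight, then exposed to varying compound concentrations or 1% DMSO vehicle at 37 °C for 1, 2 and 3 days. Viability read by MTS colorimetric assay at 490 nm and expressed as percent of DMSO-only absorbance. Skbr3 in RPMI 1640 with 25 mM HEPES; H1975 in RPMI 1640 with L-glutamine; both with 10% FBS and penicillin/streptomycin.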

[2] = Antiproliferative activity against Her2-overexpressing human SKBR3 cells after 1 to 3 days by MTS assay; format: functional; conditions: SK-BR-3; method in brief: as §1
[3] = target: Heat shock protein HSP 90-alpha (Homo sapiens, UniProt P07900); experiment: Inhibition of fluorescein isothiocyanate labeled geldanamycin binding to N-terminal domain of full length human recombinant Hsp90alpha expressed in Escherichia coli BL21 (DE3) after 14 hrs by fluorescence polarization assay
NCI-H1975 [4] = experiment: Induction of apoptosis in gefitinib-resistant human NCI-H1975 cells assessed as cleavage of caspase 3 at 0.5 uM after 24 hrs by Western blot analysis; format: functional, cell-based
Method in brief: (§2)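 H1975 cells seeded 1 × 10^6 per 100 mm dish, attached overnight, exposed 24 h to 0.05, 0.1, 0.5, 1 and 2 µM compound, with 1% DMSO and 1 µM geldanamycin as controls. Lysed in Tris-HCl pH 7.6/NaCl/NP-40/deoxycholate/SDS buffer; 30 µg per lane SDS-PAGE, PVDF, 5% milk block, specific antibodies (PARP, caspase 3, cleaved caspase 3/8, β-actin), HRP secondary, ECL detection.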

Cytochrome P450 1A2 = target: T1, Cytochrome P450 1A2 (Homo sapiens, UniProt P05177); experiment: Inhibition of CYP1A2 in human liver microsomes assessed as phenacetin O-deethylation by LC/MS/MS analysis; format: ADME
T1 sequence (P05177 whole entry): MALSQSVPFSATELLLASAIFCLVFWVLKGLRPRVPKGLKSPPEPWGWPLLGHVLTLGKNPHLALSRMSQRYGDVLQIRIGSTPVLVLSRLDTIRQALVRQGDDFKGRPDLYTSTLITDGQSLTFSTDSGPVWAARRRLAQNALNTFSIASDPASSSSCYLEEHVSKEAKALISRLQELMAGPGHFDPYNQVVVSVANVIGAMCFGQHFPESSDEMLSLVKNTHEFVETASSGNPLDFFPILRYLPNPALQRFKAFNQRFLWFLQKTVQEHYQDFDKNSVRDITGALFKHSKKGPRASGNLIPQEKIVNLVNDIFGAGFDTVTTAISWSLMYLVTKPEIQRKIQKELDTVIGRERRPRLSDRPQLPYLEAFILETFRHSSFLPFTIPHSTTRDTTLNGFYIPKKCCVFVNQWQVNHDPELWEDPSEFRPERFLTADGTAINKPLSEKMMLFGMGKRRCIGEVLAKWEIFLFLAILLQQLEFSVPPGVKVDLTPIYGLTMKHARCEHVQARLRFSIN
Method in brief: (§3)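 Pooled human liver microsomes incubated without and with compound at 0–50 µM final (acetonitrile below 0.5%); probe activities in cocktail incubation: phenacetin O-deethylation (CYP1A2), tolbutamide 4-hydroxylation (2C9), omeprazole hydroxylation (2C19), dextromethorphan O-demethylation (2D6), midazolam 1'-hydroxylation (3A). Metabolites quantified by tandem mass spectrometry; duplicates; IC50 derived.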

Cytochrome P450 2C9 = Cytochrome P450 2C9 (Homo sapiens, UniProt P11712); experiment: Inhibition of CYP2C9 in human liver microsomes assessed as tolbutamide 4-methylhydroxylation by LC/MS/MS analysis; format: ADME; method in brief: as §3
[5] = target: T2, Heat shock protein HSP90 (Homo sapiens) (UniProt P07900+P08238); conditions: NCI-H1975, 0.05 to 2 uM
NCI-H1975 [6] = experiment: Induction of apoptosis in gefitinib-resistant human NCI-H1975 cells assessed as late apoptotic cells at 0.5 uM after 24 hrs by Annexin V-FITC/propidium iodide staining based flow cytometry (reference value: 2.79%); format: functional
[7] = Effect on beta-actin level in gefitinib-resistant human NCI-H1975 cells at 0.05 to 2 uM after 24 hrs by Western blot analysis; format: ADME, cell-based; conditions: nci-h1975, 24 h; method in brief: as §2
[8] = target: T2, Heat shock protein HSP90 (Homo sapiens); conditions: NCI-H1975, 0.05 to 2 uM; remark: listed apart in the source
[9] = target: T2, Heat shock protein HSP90 (Homo sapiens); conditions: NCI-H1975, 0.05 to 2 uM; remark: listed apart in the source
Mus musculus [10] = experiment: Toxicity in NOD-scid IL2Rgamma-null mouse xenografted with human NCI-H1975 cells assessed as mortality at 10 mg/kg, ip administered daily followed by weekend rest for 2 weeks measured twice per week during compound dosing; format: organism-based; conditions: in vivo, 336 h
Method in brief: (§4)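 NSG mice (8 per group, randomised) received 2.0 × 10^6 H1975 cells s.c. in the left flank on day zero. Dosing began once tumours reached 500 mm3: i.p. at 10 mg/kg or DMSO vehicle, daily with weekend rest, for 2 weeks. Body weight tracked and deaths recorded during treatment. Housing in individually ventilated cages at 25±2 °C with a 12 h light-dark cycle.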

[11] = target: T2, Heat shock protein HSP90 (Homo sapiens); conditions: NCI-H1975, 0.05 to 2 uM; remark: listed apart in the source
Mus musculus [12] = experiment: Decrease of Akt level in human NCI-H1975 cells xenografted in NOD-scid IL2Rgamma-null mouse at 10 mg/kg, ip administered daily followed by weekend rest for 2 weeks by immunohistochemical analysis; format: functional, organism-based
NCI-H1975 [13] = experiment: Induction of apoptosis in gefitinib-resistant human NCI-H1975 cells assessed as necrotic cells at 0.5 uM after 24 hrs by Annexin V-FITC/propidium iodide staining based flow cytometry (reference value: 2.68%); format: functional
NCI-H1975 [14] = experiment: cells; conditions: Homo sapiens, NCI-H1975, 24 h, read-out: Activity
NCI-H1975 [15] = experiment: Induction of apoptosis in gefitinib-resistant human NCI-H1975 cells assessed as early apoptotic cells at 0.5 uM after 24 hrs by Annexin V-FITC/propidium iodide staining based flow cytometry (reference value: 1.85%); format: functional
NCI-H1975 [16] = experiment: Induction of apoptosis in gefitinib-resistant human NCI-H1975 cells assessed as cleavage of caspase 8 at 0.5 uM after 24 hrs by Western blot analysis; format: functional, cell-based; method in brief: as §2
NCI-H1975 [17] = experiment: Induction of apoptosis in gefitinib-resistant human NCI-H1975 cells assessed as cleavage of PARP at 0.5 uM after 24 hrs by Western blot analysis; format: functional, cell-based; method in brief: as §2
NCI-H1975 [18] = experiment: Induction of apoptosis in gefitinib-resistant human NCI-H1975 cells assessed as viable cells at 0.5 uM after 24 hrs by Annexin V-FITC/propidium iodide staining based flow cytometry (reference value: 92.68%); format: functional; conditions: NCI-H1975, 24 h, read-out: Activity
Mus musculus [19] = experiment: Toxicity in NOD-scid IL2Rgamma-null mouse xenografted with human NCI-H1975 cells assessed as body weight loss at 10 mg/kg, ip administered daily followed by weekend rest for 2 weeks measured twice per week during compound dosing; format: organism-based; conditions: in vivo, 336 h; method in brief: as §4
Cytochrome P450 2C19 = Cytochrome P450 2C19 (Homo sapiens, UniProt P33261); experiment: Inhibition of CYP2C19 in human liver microsomes assessed as omepraozle hydroxylation by LC/MS/MS analysis; format: ADME; method in brief: as §3
[20] = target: T2, Heat shock protein HSP90 (Homo sapiens); conditions: NCI-H1975, 0.05 to 2 uM; remark: listed apart in the source
NCI-H1975 [21] = experiment: Antitumor activity against human NCI-H1975 cells xenografted in NOD-scid IL2Rgamma-null mouse assessed as tumor growth inhibition at 10 mg/kg, ip administered daily followed by weekend rest for 2 weeks measured twice per week during compound dosing; format: functional, organism-based
CYP3A = CYP3A (Homo sapiens, UniProt P08684+P20815+P24462+Q9HB55); experiment: Inhibition of CYP3A in human liver microsomes assessed as midazolam 1'-hydroxylation by LC/MS/MS analysis; format: ADME; conditions: probe midazolam (1'-hydroxylation); method in brief: as §3
[22] = target: T2, Heat shock protein HSP90 (Homo sapiens); conditions: NCI-H1975, 0.05 to 2 uM; remark: listed apart in the source
Cytochrome P450 2D6 = Cytochrome P450 2D6 (Homo sapiens, UniProt P10635); experiment: Inhibition of CYP2D6 in human liver microsomes assessed as dextromethorphan O-demethylation by LC/MS/MS analysis; format: ADME; method in brief: as §3
Chain of Cytochrome P450 2D6 (P10635 whole entry): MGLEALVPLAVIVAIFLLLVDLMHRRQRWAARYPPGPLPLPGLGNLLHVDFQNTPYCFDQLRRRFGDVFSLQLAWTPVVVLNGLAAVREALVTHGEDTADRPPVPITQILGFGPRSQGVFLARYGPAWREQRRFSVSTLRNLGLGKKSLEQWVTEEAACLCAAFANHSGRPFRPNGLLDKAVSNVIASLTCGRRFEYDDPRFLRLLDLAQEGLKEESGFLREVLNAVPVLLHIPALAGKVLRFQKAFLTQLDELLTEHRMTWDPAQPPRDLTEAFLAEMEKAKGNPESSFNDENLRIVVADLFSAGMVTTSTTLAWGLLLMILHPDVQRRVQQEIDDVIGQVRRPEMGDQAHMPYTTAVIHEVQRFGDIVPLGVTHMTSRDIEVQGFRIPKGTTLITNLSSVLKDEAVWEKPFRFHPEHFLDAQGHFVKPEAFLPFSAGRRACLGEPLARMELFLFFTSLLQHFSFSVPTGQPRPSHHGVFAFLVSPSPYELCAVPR

Chain of Cytochrome P450 2C19 (P33261 whole entry): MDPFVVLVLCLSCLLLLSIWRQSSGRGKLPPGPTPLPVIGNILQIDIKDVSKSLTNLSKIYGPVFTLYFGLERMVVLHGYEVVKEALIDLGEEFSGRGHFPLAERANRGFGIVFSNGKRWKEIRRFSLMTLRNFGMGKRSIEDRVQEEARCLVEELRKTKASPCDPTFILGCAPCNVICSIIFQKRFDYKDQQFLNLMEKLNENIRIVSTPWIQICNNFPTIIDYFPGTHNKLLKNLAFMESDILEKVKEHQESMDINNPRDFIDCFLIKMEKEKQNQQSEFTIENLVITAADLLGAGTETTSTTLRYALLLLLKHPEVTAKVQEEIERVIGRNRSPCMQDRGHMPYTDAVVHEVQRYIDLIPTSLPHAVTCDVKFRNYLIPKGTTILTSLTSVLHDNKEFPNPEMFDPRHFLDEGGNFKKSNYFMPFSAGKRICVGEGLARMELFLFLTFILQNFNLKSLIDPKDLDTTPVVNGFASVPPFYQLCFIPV
Chain of Cytochrome P450 2C9 (P11712 whole entry): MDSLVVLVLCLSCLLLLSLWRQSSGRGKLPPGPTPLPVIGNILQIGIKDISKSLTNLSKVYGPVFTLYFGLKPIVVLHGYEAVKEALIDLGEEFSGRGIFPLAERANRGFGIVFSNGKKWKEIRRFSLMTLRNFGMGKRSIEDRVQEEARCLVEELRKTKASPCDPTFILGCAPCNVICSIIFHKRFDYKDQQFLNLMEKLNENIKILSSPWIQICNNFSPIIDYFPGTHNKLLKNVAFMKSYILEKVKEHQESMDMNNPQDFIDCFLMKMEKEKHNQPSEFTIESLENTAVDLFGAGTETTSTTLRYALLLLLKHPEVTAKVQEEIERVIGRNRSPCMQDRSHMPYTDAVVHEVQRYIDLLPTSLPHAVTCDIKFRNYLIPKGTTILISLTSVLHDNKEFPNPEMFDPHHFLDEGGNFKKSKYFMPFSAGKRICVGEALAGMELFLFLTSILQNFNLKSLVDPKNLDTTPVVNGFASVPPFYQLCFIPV

O=C(c1cc(Cl)c(O)cc1O)N1CCc2ccccc2C1
GI50 [1]: 19.9 µM | GI50 [2]: 7.1 µM | IC50 [3]: 0.183 µM

Oc1cc(O)c(-c2nc3ccccc3o2)cc1Cl
GI50 [1]: > 50 µM | GI50 [2]: > 50 µM | IC50 [3]: > 1 µM

O=C(Nc1ccccc1)c1cc(Cl)c(O)cc1O
GI50 [1]: > 50 µM | IC50 [3]: > 1 µM

CC(C)c1cc(C(=O)N2CCc3sccc3C2)c(O)cc1O
Activity (NCI-H1975 [4]): Active | IC50 (Cytochrome P450 1A2): > 50 µM | IC50 (Cytochrome P450 2C9): > 50 µM | inhibition [5]: Active | Activity (NCI-H1975 [6]): 3.77% | Activity [7]: Non-Toxic | inhibition [8]: Active | GI50 [1]: 0.31 µM | inhibition [9]: Active | Activity (Mus musculus [10]): Non-Toxic | inhibition [11]: Active | Activity (Mus musculus [12]): Active | Activity (NCI-H1975 [13]): 3.67% | GI50 [2]: 0.11 µM | viability at 1 µM (NCI-H1975 [14]): 76% | Activity (NCI-H1975 [15]): 8.67% | Activity (NCI-H1975 [16]): Active | Activity (NCI-H1975 [17]): Active | viability at 0.5 µM (NCI-H1975 [18]): 83.9% | Activity (Mus musculus [19]): Non-Toxic | IC50 (Cytochrome P450 2C19): > 50 µM | inhibition [20]: Active | TGI (NCI-H1975 [21]): Active | IC50 [3]: 0.0503 µM | IC50 (CYP3A): > 50 µM | inhibition [22]: Active | IC50 (Cytochrome P450 2D6): > 50 µM

O=C(c1cc(Cl)c(O)cc1O)N1CCN(c2ccccc2)CC1
GI50 [1]: 19.1 µM | GI50 [2]: 9.3 µM | IC50 [3]: 0.481 µM

COC1=C2C[C@@H](C)C[C@H](OC)[C@H](O)[C@@H](C)/C=C(\C)[C@H](OC(N)=O)[C@@H](OC)/C=C\C=C(/C)C(=O)NC(=CC1=O)C2=O [GELDANAMYCIN]
GI50 [1]: 0.56 µM | GI50 [2]: 0.43 µM | viability at 1 µM (NCI-H1975 [14]): 65.7%

O=C(Nc1ccc(O)cc1)c1cc(Cl)c(O)cc1O
GI50 [1]: > 50 µM | IC50 [3]: > 1 µM

O=C(c1cc(Cl)c(O)cc1O)N1CCc2ccsc2C1
GI50 [1]: 8.7 µM | GI50 [2]: 5.4 µM | IC50 [3]: 0.136 µM
